From ChEMBL document CHEMBL1772939, “Ferruginenes A-C from Rhododendron ferrugineum and their cytotoxic evaluation” (J Nat Prod, 2011)
Calls of active or inactive are those of the source. No cut-off for these calls is given here.

Columns and labels:
[1] = Cytotoxicity against human HeLaS3 cells assessed as cell viability after 24 hrs by tryptan blue staining-based cell counting; type: functional; conditions: HeLa S3, 24 h
Summary of the method: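 HeLa-S3 cervix carcinoma cells (ATCC) grown in RPMI 1640 with 10% heat-inactivated FBS, 1% L-glutamine, 1% penicillin/streptomycin at 37 C, 5% CO2. Plated at 0.1 × 10^6 cells/mL for 24 h, then treated 24 h with compounds or 0.3% DMSO. Cells trypsinized, stained with 0.4% trypan blue, counted on a viability analyzer; IC50 from three independent experiments.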

HEK293 = assay: Cytotoxicity against human HEK293 cells assessed as cell viability after 24 hrs by tryptan blue staining-based cell counting; conditions: HEK293, 24 h
Summary of the method: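 HEK293 cells from ATCC, kept in DMEM with 10% heat-inactivated FBS, 1% L-glutamine, 1% penicillin/streptomycin, 37 C, 5% CO2. Seeded at 0.1 × 10^6 cells/mL in 24-well plates, grown 24 h, then exposed to compounds or 0.3% DMSO solvent for 24 h. Trypsinized cells stained with 0.4% trypan blue and counted by viability analyzer; IC50 from three independent experiments.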

[2] = molecular target: T1, 5-hydroxytryptamine receptor 1A (Homo sapiens) (UniProt P08908); assay: Binding affinity to 5HT1A receptor at 20 uM by radioligand displacement assay
T1 sequence (whole entry): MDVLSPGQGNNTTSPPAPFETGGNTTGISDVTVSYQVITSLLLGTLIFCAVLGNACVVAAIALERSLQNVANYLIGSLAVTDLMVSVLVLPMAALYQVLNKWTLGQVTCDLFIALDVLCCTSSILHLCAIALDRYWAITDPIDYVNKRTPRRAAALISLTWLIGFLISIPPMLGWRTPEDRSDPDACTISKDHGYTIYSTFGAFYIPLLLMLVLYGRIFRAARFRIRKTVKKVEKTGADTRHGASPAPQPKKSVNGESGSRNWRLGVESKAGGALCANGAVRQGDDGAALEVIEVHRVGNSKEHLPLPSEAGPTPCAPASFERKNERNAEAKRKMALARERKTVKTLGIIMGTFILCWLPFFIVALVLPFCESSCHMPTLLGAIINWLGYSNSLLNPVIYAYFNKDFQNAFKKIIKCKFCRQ

[3] = molecular target: Cannabinoid receptor 1 (Homo sapiens) (UniProt P21554); assay: Binding affinity to CB1 receptor at 20 uM by radioligand displacement assay
MCF7 = assay: Cytotoxicity against human MCF7 cells assessed as cell viability after 24 hrs by tryptan blue staining-based cell counting; type: functional; conditions: MCF7, 24 h
Summary of the method: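 MCF-7 breast adenocarcinoma cells (ATCC) in DMEM with 10% heat-inactivated FBS, 1% L-glutamine, 1% penicillin/streptomycin, 37 C, 5% CO2. Cultured at 0.2 × 10^6 cells/mL for 48 h before 24 h exposure to compounds or 0.3% DMSO. Trypsinized cells stained with 0.4% trypan blue and counted on a viability analyzer; IC50 from three independent experiments.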

HL-60 = assay: Cytotoxicity against human HL60 cells assessed as cell viability after 24 hrs by tryptan blue staining-based cell counting; type: functional; conditions: HL-60, 24 h
Summary of the method: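 HL-60 promyelocytic leukemia cells (ATCC) kept in RPMI 1640 with 10% heat-inactivated FBS, 1% L-glutamine, 1% penicillin/streptomycin, 37 C, 5% CO2. Seeded at 0.1 × 10^6 cells/mL, grown 24 h, then exposed 24 h to compounds or 0.3% DMSO solvent. Suspension cells stained with 0.4% trypan blue and counted on a viability analyzer; IC50 from three independent experiments.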

[4] = molecular target: Cannabinoid receptor 2 (Homo sapiens) (UniProt P34972); assay: Binding affinity to CB2 receptor at 20 uM by radioligand displacement assay
[5] = molecular target: Transient receptor potential cation channel subfamily V member 1 (Homo sapiens) (UniProt Q8NER1); assay: Binding affinity to TRPV1 receptor at 20 uM by radioligand displacement assay
Sequence of Transient receptor potential cation channel subfamily V member 1 (Homo sapiens) (Q8NER1 whole entry): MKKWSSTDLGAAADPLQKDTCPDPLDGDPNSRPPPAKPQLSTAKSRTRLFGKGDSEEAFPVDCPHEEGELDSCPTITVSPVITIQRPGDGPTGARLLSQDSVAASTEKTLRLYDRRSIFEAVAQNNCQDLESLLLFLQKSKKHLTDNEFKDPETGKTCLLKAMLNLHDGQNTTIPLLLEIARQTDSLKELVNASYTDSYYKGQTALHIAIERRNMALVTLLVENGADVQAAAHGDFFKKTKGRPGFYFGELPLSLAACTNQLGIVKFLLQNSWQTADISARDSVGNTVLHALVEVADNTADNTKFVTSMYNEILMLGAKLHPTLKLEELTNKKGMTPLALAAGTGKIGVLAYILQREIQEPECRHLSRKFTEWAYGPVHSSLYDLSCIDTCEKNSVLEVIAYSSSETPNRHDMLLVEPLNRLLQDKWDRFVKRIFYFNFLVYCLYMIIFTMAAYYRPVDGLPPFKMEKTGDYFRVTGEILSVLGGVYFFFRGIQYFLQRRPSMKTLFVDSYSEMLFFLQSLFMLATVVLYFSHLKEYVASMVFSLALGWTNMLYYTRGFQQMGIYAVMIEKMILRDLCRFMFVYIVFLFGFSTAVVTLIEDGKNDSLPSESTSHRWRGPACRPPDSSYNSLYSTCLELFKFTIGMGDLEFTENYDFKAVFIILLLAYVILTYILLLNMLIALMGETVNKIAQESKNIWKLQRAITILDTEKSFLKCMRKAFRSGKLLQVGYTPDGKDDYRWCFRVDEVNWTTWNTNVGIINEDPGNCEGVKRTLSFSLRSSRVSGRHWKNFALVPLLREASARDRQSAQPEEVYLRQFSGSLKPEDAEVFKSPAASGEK

Sequence of Cannabinoid receptor 2 (Homo sapiens) (P34972 whole entry): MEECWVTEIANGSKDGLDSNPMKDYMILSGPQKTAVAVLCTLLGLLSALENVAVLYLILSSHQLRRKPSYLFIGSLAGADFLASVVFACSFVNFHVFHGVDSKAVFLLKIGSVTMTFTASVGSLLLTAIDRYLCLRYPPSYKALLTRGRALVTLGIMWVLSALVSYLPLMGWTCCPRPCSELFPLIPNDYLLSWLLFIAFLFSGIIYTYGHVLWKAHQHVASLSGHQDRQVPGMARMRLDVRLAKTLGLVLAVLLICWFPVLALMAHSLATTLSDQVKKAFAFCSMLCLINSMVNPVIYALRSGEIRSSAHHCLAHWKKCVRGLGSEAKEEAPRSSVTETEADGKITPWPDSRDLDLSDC
Sequence of Cannabinoid receptor 1 (Homo sapiens) (P21554 whole entry): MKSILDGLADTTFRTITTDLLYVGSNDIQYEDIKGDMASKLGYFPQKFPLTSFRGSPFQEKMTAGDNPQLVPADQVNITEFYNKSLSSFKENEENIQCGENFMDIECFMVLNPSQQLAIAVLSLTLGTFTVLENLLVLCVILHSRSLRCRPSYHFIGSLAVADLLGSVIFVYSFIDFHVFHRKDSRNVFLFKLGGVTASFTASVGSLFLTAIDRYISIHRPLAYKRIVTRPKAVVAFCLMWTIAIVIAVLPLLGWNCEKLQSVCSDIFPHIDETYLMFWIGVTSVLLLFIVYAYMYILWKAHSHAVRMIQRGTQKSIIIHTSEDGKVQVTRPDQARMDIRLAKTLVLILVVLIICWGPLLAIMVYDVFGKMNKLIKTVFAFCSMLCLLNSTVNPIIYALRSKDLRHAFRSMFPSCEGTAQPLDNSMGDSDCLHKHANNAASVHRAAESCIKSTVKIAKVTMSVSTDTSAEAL

Activity [2] | Activity [3] | Activity [4] | Activity [5] | SMILES | IC50 [1] | IC50 (HEK293) | IC50 (MCF7) | IC50 (HL-60)
inactive | inactive | inactive | inactive | C=C(C)C(O)CCC(=C)[C@@H]1CC[C@](C)(O)[C@H]2Oc3cc(C)cc(O)c3[C@@H]12 (some centres not stated) [FERRUGINENE A] | > 20 µM | – | > 20 µM | > 20 µM
inactive | inactive | inactive | Active | C=C(C/C=C/C(C)(C)O)[C@@H]1CC[C@](C)(O)[C@H]2Oc3cc(C)cc(O)c3[C@@H]12 [FERRUGINENE B] | > 20 µM | – | > 20 µM | > 20 µM

SMILES | Activity [2] | Activity [3] | Activity [4] | Activity [5] | IC50 [1] | IC50 (HEK293) | IC50 (MCF7) | IC50 (HL-60)
C=C(C)C(O)CCC(=C)[C@@H]1CCC(C)=C[C@H]1c1c(O)cc(C)cc1O (mixture of isomers) [FERRUGINENE C] | inactive | inactive | Active | inactive | > 20 µM | > 20 µM | > 20 µM | > 13.7 µM
